17 compounds from ChEMBL document CHEMBL1154083, “Synthesis and structure-activity relationship of 3beta-(4-alkylthio, -methylsulfinyl, and -methylsulfonylphenyl)tropane and 3beta-(4-alkylthiophenyl)nortropane derivatives for monoamine transporters” (Bioorg Med Chem, 2009) can be followed below.

As usually defined, the IC50 is the concentration that inhibits the measured activity by half. Read a high IC50 as lower potency. For orientation: Ki means a dissociation constant, usually derived from enzyme kinetics or from competition with a known ligand. A higher Ki goes with lower affinity.

The target in assay [1] is Sodium-dependent dopamine transporter (Homo sapiens, UniProt Q01959). The experiment in a line: Displacement of [3H]WIN-35428 from DAT. An outline of the steps:
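[3H]WIN35,428 displacement at DAT; IC50 reported because DAT has two binding sites. Compounds tested as HCl or tartrate salts. Mean ± standard error of three or four experiments, each run in triplicate.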
Background: In a radioligand displacement assay an active substance lowers the binding of a labelled ligand.

The target of assay [2] is Sodium-dependent serotonin transporter (Homo sapiens, UniProt P31645). Briefly: Displacement of [3H]paroxetine from 5-HTT. An outline of the steps:
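Inhibition of [3H]paroxetine binding at 5-HTT, a single-site transporter, with Ki calculated from it. Compounds tested as HCl or tartrate salts. Mean ± standard error of three or four experiments, each run in triplicate.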

The nature of assay [3]: Selectivity ratio of Ki for NET to Ki for 5-HTT. In a few lines:
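NET/5-HTT selectivity: NET Ki (from [3H]nisoxetine binding) divided by 5-HTT Ki (from [3H]paroxetine binding). Both values are means of three or four triplicate experiments.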

Assay [4] addresses Sodium-dependent noradrenaline transporter (Homo sapiens, UniProt P23975). Briefly: Displacement of [3H]nisoxetine from NET.
A short description of assay [5]: Selectivity ratio of Ki for NET to IC50 for DAT. An outline of the steps: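 NET/DAT selectivity: NET Ki (from [3H]nisoxetine binding) divided by DAT IC50 (from [3H]WIN35,428 binding). Both values are means of three or four triplicate experiments.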

Bounds are passed on as bounds.

Sodium-dependent noradrenaline transporter, sequence (P23975 whole entry): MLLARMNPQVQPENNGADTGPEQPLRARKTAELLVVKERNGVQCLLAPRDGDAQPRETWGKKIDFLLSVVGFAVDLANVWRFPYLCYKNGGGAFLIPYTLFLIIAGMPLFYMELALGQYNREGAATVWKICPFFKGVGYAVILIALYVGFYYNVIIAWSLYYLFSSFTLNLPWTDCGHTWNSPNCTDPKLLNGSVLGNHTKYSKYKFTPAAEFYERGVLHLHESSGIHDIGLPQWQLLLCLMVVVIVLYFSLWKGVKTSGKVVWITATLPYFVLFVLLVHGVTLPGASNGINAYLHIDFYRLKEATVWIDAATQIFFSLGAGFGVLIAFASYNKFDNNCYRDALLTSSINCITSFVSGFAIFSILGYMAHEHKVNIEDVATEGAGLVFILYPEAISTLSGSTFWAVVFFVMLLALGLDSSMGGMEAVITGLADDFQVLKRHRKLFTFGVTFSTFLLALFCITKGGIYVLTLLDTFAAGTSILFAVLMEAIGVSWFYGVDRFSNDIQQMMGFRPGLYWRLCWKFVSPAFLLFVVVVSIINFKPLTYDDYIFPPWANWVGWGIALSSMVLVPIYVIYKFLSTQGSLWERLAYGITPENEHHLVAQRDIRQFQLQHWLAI
Sodium-dependent serotonin transporter, sequence (P31645 whole entry): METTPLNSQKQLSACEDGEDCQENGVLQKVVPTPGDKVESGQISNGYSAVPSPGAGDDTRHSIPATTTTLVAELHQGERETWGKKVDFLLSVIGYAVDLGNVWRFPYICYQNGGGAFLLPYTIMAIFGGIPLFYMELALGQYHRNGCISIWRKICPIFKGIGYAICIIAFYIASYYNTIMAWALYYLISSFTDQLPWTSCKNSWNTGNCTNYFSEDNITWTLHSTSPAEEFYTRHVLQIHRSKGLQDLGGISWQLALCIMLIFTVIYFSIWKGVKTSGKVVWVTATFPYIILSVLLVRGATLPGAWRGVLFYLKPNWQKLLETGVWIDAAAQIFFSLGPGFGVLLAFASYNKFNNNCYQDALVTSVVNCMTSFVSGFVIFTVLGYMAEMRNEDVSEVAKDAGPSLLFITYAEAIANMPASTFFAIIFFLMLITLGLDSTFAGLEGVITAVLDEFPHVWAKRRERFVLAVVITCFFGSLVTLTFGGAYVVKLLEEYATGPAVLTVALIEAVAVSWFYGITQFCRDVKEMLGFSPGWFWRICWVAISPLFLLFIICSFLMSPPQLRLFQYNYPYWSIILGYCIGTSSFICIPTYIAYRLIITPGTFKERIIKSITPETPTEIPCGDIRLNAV
Sodium-dependent dopamine transporter, sequence (Q01959 whole entry): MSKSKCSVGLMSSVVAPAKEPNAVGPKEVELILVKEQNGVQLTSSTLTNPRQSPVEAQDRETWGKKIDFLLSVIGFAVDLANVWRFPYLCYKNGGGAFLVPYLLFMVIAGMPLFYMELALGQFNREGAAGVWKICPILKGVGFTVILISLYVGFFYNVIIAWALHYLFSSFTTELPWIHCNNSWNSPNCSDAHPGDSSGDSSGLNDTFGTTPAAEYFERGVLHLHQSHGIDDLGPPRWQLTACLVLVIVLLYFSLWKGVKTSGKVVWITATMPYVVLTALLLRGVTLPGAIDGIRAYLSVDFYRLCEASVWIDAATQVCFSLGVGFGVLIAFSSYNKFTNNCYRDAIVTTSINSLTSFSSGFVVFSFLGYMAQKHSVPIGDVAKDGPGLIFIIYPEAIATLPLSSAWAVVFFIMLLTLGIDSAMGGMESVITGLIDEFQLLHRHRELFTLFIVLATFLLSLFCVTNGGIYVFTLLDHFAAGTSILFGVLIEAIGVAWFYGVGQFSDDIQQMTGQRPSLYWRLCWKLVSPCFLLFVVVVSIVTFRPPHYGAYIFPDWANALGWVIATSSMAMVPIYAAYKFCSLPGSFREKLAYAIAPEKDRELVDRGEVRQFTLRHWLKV

Consider `CCSc1ccc([C@H]2C[C@@H]3CC[C@H]([C@H]2C(=O)OC)N3C)cc1`, for which, in assay [1], the IC50 was 0.232 µM. For the same compound, the inhibition constant Ki came out at 0.0045 µM in assay [2] and 1.17 µM in assay [4]. The Ratio Ki in assay [3] turned out to be 260. For the same compound, the Ratio in assay [5] was 5.
Compound `CCCN1C2CCC1[C@@H](C(=O)OC)[C@@H](c1ccc(SC)cc1)C2` (stereo partly specified) displayed an IC50 in assay [1] of 0.074 µM. Moreover, the results for the Ki in assay [2] and in assay [4] were 0.0057 µM and 1.2 µM, respectively. Further, the Ratio Ki in assay [3] is 211. For the same compound, the Ratio in assay [5] was found to be 16.
As for `COC(=O)[C@H]1[C@@H](c2ccc(SC)cc2)C[C@@H]2CC[C@H]1N2C`, in assay [1], the 50% inhibitory concentration (IC50) stood at 0.009 µM. In addition, the Ki came to 0.0007 µM in assay [2] and 0.22 µM in assay [4]. Further, the Ratio Ki in assay [3] came out at 314. Moreover, the Ratio in assay [5] turned out to be 24.
In assay [1], `CCSc1ccc([C@H]2CC3CCC([C@H]2C(=O)OC)N3CCCF)cc1` (stereo partly specified) returned an IC50 of 1.2 µM. Moreover, the Ki in assay [2] was 0.027 µM; in assay [4], above 2 µM. The Ratio Ki in assay [3] was above 74. Besides, the Ratio in assay [5] amounted to 2.
In assay [1], `C=CCN1C2CCC1[C@@H](C(=O)OC)[C@@H](c1ccc(SC)cc1)C2` (stereo partly specified) displayed an IC50 of 0.071 µM. For the same compound, the Ki was 0.0055 µM in assay [2] and 2 µM in assay [4]. For the same compound, the Ratio Ki in assay [3] came to 364. Besides, the Ratio in assay [5] came out at 28.
`COC(=O)[C@@H]1C2CCC(C[C@@H]1c1ccc(SC)cc1)N2CCCF` (stereo partly specified): in assay [1], the IC50 was 0.112 µM. Further, the Ki in assay [2] came out at 0.003 µM; in assay [4], 0.96 µM. Further, in assay [3], the Ratio Ki came out at 320. Moreover, the Ratio in assay [5] is 9.
`CCCN1C2CCC1[C@@H](C(=O)OC)[C@@H](c1ccc(SCC)cc1)C2` (stereo partly specified) gave an IC50 in assay [1] of 0.9 µM. Moreover, the Ki was 0.049 µM in assay [2] and above 2 µM in assay [4]. Moreover, the Ratio Ki in assay [3] was above 41. Moreover, the Ratio in assay [5] was above 2.
Compound `COC(=O)[C@H]1[C@@H](c2ccc(SC(F)(F)F)cc2)C[C@@H]2CC[C@H]1N2C` gave an IC50 in assay [1] of 0.2 µM. Further, the Ki stood at 0.008 µM in assay [2] and 1.9 µM in assay [4]. For the same compound, the Ratio Ki in assay [3] came to 238. Further, the Ratio in assay [5] worked out at 10.
`COC(=O)[C@@H]1C2CCC(C[C@@H]1c1ccc(SC)cc1)N2` (stereo partly specified) gave an IC50 in assay [1] of 0.028 µM. The inhibition constant (Ki) was 0.00019 µM in assay [2] and 0.021 µM in assay [4]. Besides, the Ratio Ki in assay [3] is 110. Besides, the Ratio in assay [5] is 0.8.
In assay [1], `COC(=O)[C@H]1[C@@H](c2ccc([S+](C)[O-])cc2)C[C@@H]2CC[C@H]1N2C` (stereo partly specified) displayed an IC50 of 0.091 µM. For the same compound, the results for the Ki in assay [2] and in assay [4] were 0.0043 µM and 0.515 µM, respectively. In assay [3], the Ratio Ki amounted to 120. In addition, the Ratio in assay [5] came out at 6.
As for `CCSc1ccc([C@H]2CC3CCC(N3)[C@H]2C(=O)OC)cc1` (stereo partly specified), the IC50 in assay [1] came out at 0.177 µM. The Ki in assay [2] stood at 0.00126 µM; in assay [4], 0.118 µM. Further, the Ratio Ki in assay [3] was 94. For the same compound, the Ratio in assay [5] is 0.7.
The corresponding values for `COC(=O)[C@H]1[C@@H](c2ccc(SC)c(Br)c2)C[C@@H]2CC[C@H]1N2C` are 0.0101 µM, 0.0006 µM, 0.121 µM, 202 and 12.
Compound `COC(=O)[C@H]1[C@@H](c2ccc([S+](C)[O-])c(Br)c2)C[C@@H]2CC[C@H]1N2C` (stereo partly specified) came in with an IC50 in assay [1] of 0.076 µM. In addition, the values for the Ki in assay [2] and in assay [4] were 0.0032 µM and 0.69 µM, respectively. Besides, the Ratio Ki in assay [3] was determined as 216. In assay [5], the Ratio was determined as 9.
In turn, `COC(=O)[C@H]1[C@@H](c2ccc(S(C)(=O)=O)cc2)C[C@@H]2CC[C@H]1N2C` returned an IC50 in assay [1] above 10 µM. In addition, the inhibitory constant (Ki) is 0.208 µM in assay [2] and above 10 µM in assay [4]. Also, the Ratio Ki in assay [3] was above 48.
As for `C=CCN1C2CCC1[C@@H](C(=O)OC)[C@@H](c1ccc(SCC)cc1)C2` (stereo partly specified), in assay [1], the IC50 came out at 1.1 µM. Besides, the inhibition constant Ki was 0.047 µM in assay [2] and above 2 µM in assay [4]. Moreover, in assay [3], the Ratio Ki is above 43. Further, the Ratio in assay [5] is above 2.
The corresponding values for `COC(=O)[C@H]1[C@@H](c2ccc(SC(C)C)cc2)C[C@@H]2CC[C@H]1N2C` are 0.016 µM, 0.023 µM, 0.129 µM, 7 and 8.
Take `COC(=O)[C@H]1[C@@H](c2ccc(OC)cc2)C[C@@H]2CC[C@H]1N2C`: the figures for the Ki in assay [2] and in assay [4] were 0.0043 µM and 1.11 µM, respectively.
